The values below come from ChEMBL document CHEMBL6134796, “Development and Evaluation of Indole-Based Phospholipase D Inhibitors for Lung Cancer Immunotherapy” (J Med Chem, 2025).

Activity calls are given as the source filed them. No cut-off for these calls is given here.

The target of data set [1] is T1, Phospholipase D1 (Mus musculus) (UniProt Q9Z280).
T1 sequence (whole entry): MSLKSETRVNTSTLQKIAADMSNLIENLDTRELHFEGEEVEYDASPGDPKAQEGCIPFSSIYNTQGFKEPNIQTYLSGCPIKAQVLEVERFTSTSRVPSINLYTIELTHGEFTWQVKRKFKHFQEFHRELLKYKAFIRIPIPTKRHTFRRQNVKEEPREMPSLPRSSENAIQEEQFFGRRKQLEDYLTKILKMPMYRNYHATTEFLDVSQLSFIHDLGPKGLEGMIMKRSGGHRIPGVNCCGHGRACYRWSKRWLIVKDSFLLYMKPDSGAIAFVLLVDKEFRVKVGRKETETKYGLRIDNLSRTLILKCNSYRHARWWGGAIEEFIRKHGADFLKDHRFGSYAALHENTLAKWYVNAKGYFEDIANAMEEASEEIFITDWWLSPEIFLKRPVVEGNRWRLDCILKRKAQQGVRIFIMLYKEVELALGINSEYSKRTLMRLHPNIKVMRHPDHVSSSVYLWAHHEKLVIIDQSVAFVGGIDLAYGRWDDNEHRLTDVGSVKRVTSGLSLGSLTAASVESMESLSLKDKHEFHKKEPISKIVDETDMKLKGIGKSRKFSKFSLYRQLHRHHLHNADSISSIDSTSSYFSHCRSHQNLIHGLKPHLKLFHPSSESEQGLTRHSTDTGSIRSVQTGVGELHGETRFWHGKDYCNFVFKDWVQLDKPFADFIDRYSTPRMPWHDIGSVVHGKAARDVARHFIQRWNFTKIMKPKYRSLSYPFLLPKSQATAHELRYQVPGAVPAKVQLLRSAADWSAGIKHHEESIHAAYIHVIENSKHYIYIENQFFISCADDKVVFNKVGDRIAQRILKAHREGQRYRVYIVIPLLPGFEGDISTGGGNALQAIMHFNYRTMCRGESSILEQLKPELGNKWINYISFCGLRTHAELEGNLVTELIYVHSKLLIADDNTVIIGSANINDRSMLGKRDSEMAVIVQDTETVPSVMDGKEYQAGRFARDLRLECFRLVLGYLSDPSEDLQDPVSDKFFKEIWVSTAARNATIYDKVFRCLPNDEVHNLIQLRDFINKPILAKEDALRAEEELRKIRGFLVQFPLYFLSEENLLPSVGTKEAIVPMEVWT
Description: In vivo inhibition of PLD1 in male C57BL/6 mouse allografted with mouse Lewis lung carcinoma cell line assessed as reduction in CD47 expression at 10 mg/kg, po by immunofluorescence analysis. The format is functional, organism-based.

The nature of data set [2]: Metabolic stability in human plasma assessed as parent compound remaining at 10 uM measured after 30 mins. The format is ADME, cell-free. To be noted: read-out: Stability. Put shortly:
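Citrated human plasma spiked to final 10 μM, incubated at 37 °C for 0, 30 and 120 min; quenched with acetonitrile containing internal standard, vortexed, centrifuged at 4 °C; parent remaining quantified by LC-MS/MS in MRM mode on C18 column, formic acid water/acetonitrile gradient.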

Data set [3] addresses T1, Phospholipase D1 (Mus musculus). In words: In vivo inhibition of PLD1 in male C57BL/6 mouse allografted with mouse Lewis lung carcinoma cell line assessed as reduction in CD24 expression at 10 mg/kg, po by immunofluorescence analysis. The format is functional, organism-based.
The target in data set [4] is T2, Phospholipase D1 (Homo sapiens) (UniProt Q13393).
T2 sequence (whole entry): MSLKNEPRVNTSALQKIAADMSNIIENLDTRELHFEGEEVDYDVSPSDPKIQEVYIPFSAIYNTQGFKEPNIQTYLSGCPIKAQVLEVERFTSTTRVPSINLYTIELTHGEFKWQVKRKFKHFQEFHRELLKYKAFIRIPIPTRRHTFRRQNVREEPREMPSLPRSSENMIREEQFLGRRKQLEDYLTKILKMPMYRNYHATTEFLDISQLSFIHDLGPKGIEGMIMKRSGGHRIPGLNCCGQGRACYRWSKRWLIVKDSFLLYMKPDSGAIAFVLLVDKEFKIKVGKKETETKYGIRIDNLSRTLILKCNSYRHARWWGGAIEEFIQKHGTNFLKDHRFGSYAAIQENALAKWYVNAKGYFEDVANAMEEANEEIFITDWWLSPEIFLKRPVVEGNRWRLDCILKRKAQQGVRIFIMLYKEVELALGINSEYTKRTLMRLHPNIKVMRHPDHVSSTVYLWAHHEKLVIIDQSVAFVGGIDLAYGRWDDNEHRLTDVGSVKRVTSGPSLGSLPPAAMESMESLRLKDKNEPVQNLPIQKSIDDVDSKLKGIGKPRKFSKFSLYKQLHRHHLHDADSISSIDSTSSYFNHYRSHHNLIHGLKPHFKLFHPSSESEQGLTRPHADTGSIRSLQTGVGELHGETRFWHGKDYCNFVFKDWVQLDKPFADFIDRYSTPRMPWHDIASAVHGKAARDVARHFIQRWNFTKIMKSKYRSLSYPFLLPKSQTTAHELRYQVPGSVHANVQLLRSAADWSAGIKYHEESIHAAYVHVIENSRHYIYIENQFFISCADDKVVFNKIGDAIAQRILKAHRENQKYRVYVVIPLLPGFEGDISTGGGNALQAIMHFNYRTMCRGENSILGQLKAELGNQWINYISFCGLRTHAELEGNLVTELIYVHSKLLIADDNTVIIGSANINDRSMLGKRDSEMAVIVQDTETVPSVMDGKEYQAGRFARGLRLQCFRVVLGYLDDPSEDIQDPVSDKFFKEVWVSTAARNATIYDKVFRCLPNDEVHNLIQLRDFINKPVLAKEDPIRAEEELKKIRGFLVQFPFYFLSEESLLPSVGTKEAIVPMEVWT
Description: Inhibition of PLD1 (unknown origin) overexpressed in human A549 cells. The format is cell-based. Put shortly:
(§1)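 A549 cells transfected with wild-type PLD1, PLD1 mutants (L425A, F614A, F789A) or PLD2, then compound-treated. PLD activity measured as [3H]phosphatidylbutanol formed in the presence of 1-butanol after [3H]myristic acid labeling, expressed as % of total lipid cpm. At least three independent experiments.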

The nature of data set [5]: Metabolic stability in human liver microsomes assessed as parent compound remaining at 1 uM preincubated for 5 mins followed by NADPH regenerating system addition and measured after 30 mins by LC-MS/MS analysis. The format is ADME, Microsome. As to conditions: time 35 min, read-out: Stability. Put shortly:
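Human liver microsomes 0.5 mg/mL in 0.1 M phosphate buffer pH 7.4, compound 1 μM, preincubated 5 min at 37 °C; NADPH regenerating system added, 30 min at 37 °C; quenched with acetonitrile containing chlorpropamide internal standard, centrifuged; parent remaining by LC-MS/MS, MRM mode, C18 column with formic acid/acetonitrile gradient.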
For orientation: Liver microsomes are vesicles of endoplasmic reticulum, rich in cytochrome P450 enzymes.

Data set [6] in a line: Inhibition of PLD in human A549 cells measured after 1 hr by amplex red phospholipase D assay. The format is cell-based.
Data set [7] concerns A549. Description: Inhibition of PLD1 L425A mutant (unknown origin) overexpressed in human A549 cells. The format is cell-based. An outline of the steps:
as §1

For data set [8], the system named is Lewis lung carcinoma cell line. Description: Antitumor activity against mouse Lewis lung carcinoma cell line allografted in […] male C57BL/6 mouse model assessed as suppression of tumor formation at 10 mg/kg, po measured every other day for 3 weeks. The format is functional, organism-based.

On to `O=C(CCc1c[nH]c2ccccc12)Nc1cc(C(F)(F)F)cc(C(F)(F)F)c1`, for which the inhibition entry in data set [1], in data set [3], in data set [4] and in data set [7] was “Active” throughout. In addition, the remaining at 0.5 h, 10 µM in data set [2] came out at 97.4%. For the same molecule, the remaining at 0.5 h, 1 µM in data set [5] is 57.3%. For the same molecule, in data set [6], the IC50 came to 1970 nM. Also, in data set [8], the outcome was Active.

As usually defined, the IC50 is the concentration that gives 50% inhibition. Low values mean higher potency, high ones lower potency.
